# ChEMBL document CHEMBL1148717, “Design, synthesis, and biological evaluation of Plasmodium falciparum lactate dehydrogenase inhibitors” (J Med Chem, 2007)
# Legend:
# Lactate dehydrogenase = Lactate dehydrogenase (Plasmodium falciparum, UniProt Q0PJ46); assay: Inhibition of Plasmodium falciparum LDH
# Outline: (§1)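 Recombinant P. falciparum LDH and MDH, bovine heart LDH, and porcine heart mitochondrial and cytosolic MDH were each assayed in 50 mM potassium phosphate (pH 7.0) with 200 µM pyruvate. Reactions were started with 250 µM NADH, and the fall in A340 was followed for 5 min at 25 °C. Compounds were first screened at 50 and 100 µg/mL. Those giving over 50% inhibition at 50 µg/mL were retested for IC50.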
# [1] = Inhibition of bovine heart LDH; design: species or system Bos taurus
# Malate dehydrogenase = biological target: T1, Malate dehydrogenase (Plasmodium falciparum, UniProt Q6VVP7); assay: Inhibition of Plasmodium falciparum MDH; outline: as §1
# T1 sequence (Q6VVP7 whole entry): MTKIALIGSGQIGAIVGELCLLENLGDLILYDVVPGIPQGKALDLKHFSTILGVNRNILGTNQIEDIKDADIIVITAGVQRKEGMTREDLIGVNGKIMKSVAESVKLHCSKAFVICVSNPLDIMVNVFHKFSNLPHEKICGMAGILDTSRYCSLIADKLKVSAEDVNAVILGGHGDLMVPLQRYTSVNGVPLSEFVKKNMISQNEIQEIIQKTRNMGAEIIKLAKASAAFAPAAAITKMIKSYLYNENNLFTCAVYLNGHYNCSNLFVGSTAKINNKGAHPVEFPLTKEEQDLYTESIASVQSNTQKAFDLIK
# [2] = biological target: T2, Malate dehydrogenase, mitochondrial (Sus scrofa, UniProt P00346); assay: Inhibition of pig heart mitochondrial MDH; outline: as §1
# T2 sequence (P00346 whole entry): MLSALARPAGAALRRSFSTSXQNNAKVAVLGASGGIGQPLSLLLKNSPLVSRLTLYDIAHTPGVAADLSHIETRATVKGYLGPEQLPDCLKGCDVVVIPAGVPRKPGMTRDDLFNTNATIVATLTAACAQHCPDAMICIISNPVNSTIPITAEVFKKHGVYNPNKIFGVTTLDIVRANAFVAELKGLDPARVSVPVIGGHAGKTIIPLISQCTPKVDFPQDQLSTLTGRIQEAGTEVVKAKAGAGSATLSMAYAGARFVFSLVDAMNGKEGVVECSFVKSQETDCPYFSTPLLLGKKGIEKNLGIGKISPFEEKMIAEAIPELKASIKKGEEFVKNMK
# [3] = biological target: T3, Malate dehydrogenase, cytoplasmic (Sus scrofa, UniProt P11708); assay: Inhibition of pig cytosolic MDH; outline: as §1
# T3 sequence (P11708 whole entry): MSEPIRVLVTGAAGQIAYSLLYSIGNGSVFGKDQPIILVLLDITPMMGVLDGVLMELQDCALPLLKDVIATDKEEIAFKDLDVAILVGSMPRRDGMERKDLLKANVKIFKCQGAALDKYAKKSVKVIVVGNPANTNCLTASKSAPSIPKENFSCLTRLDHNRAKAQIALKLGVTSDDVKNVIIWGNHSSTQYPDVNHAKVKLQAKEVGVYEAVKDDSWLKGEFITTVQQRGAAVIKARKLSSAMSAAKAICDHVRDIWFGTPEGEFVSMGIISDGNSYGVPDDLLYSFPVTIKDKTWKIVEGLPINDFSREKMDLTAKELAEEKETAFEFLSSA
# [4] = Selectivity for Plasmodium falciparum LDH over bovine heart LDH
# Chain of Lactate dehydrogenase (Q0PJ46 whole entry): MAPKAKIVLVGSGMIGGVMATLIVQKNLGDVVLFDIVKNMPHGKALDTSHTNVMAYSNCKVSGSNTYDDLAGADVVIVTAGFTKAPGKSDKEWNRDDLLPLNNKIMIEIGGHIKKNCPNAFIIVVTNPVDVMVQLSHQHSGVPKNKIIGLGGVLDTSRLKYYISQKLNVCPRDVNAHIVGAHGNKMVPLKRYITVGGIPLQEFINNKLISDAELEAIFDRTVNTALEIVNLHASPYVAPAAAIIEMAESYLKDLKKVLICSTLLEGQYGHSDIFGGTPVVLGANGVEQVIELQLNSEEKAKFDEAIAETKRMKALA
SMILES,IC50 (Lactate dehydrogenase; read-out: IC50) [µM],IC50 ([1]; read-out: IC50) [µM],IC50 (Malate dehydrogenase; read-out: IC50) [µM],IC50 [2] [µM],IC50 ([3]; read-out: IC50) [µM],Ratio IC50 [4],IC50 [3],IC50 (Lactate dehydrogenase),IC50 [1],IC50 (Malate dehydrogenase)
COc1ccc(CNC(=O)c2cc(=O)c3c(O)cc(OCCc4ccc(NC(=O)C(=O)O)c(OC)c4)cc3o2)cc1,1.75,11.4,2.66,0.39,6.31,–,–,–,–,–
COc1ccc(CNC(=O)c2cc(=O)c3c(O)cc(OCCc4ccc(NC(=O)C(=O)O)c(C#N)c4)cc3o2)cc1,8.25,> 179,86.9,5.91,10.9,22,–,–,–,–
O=C(O)C(=O)Nc1ccc(CCOc2cc(O)c3c(=O)cc(C(=O)O)oc3c2)cc1,> 241,–,> 241,96.7,–,–,Not Active,–,–,–
N#Cc1cc(CCOc2cc(O)c3c(=O)cc(C(=O)O)oc3c2)ccc1NC(=O)C(=O)O,–,–,–,17.1,13.6,–,–,Not Active,Not Active,Not Active
COc1ccc(CNC(=O)c2cc(=O)c3c(O)cc(OCCc4ccc(NC(=O)C(=O)O)cc4)cc3o2)cc1,3.13,> 187,6.76,2.72,4.88,59,–,–,–,–
Cc1cc2c(C(C)C)c(O)c(O)c(C=O)c2c(O)c1-c1c(C)cc2c(C(C)C)c(O)c(O)c(C=O)c2c1O [GOSSYPOL],2.64,9.54,2.03,2.8,5.8,–,–,–,–,–
NC(=O)C(=O)O [OXAMATE],92.5,–,> 2000,> 2000,> 2000,–,–,–,–,–
COc1cc(COc2cc(O)c3c(=O)cc(C(=O)O)oc3c2)ccc1NC(=O)C(=O)O,87.3,–,48.3,64,> 232,–,–,–,–,–
COc1cc(CCOc2cc(O)c3c(=O)cc(C(=O)O)oc3c2)ccc1NC(=O)C(=O)O,191,–,> 225,> 225,–,–,Not Active,–,–,–
